Measurements reported in ChEMBL document CHEMBL1133445, “Nonpeptide alpha(v)beta(3) antagonists. 1. Transformation of a potent, integrin-selective alpha(IIb)beta(3) antagonist into a potent alpha(v)beta(3) antagonist” (J Med Chem, 2000).
pIC50, pKd: −log10 of the molar value.

Legend:
Homo sapiens = species: Homo sapiens; experiment: In vitro inhibition of the rate of ADP-stimulated human gel-filtered platelet aggregation (PLAGGIN); assay type: functional
Procedure, shortened: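 Gel-filtered human platelets at 2×10^8/mL with 0.1 mg/mL human fibrinogen and 1 mM CaCl2. Light-transmittance aggregometry at 37 °C, with aggregation started by 10 μM ADP in the presence of test compound or vehicle.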

Integrin alpha-V/beta-3 [1] = biological target: T1, Integrin alpha-V/beta-3 (Homo sapiens, UniProt P05106+P06756); experiment: Displacement of [125I]nonpeptide ligand (compound 7) from purified human recombinant alphaV-beta3; assay type: protein-complex assay
Procedure, shortened: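 αvβ3 purified from 293 cells overexpressing human recombinant receptor, captured on wheatgerm agglutinin scintillation proximity beads. Incubated with ~40 pM final 125I-labeled nonpeptide ligand in HEPES pH 7.5 binding buffer with Ca2+/Mg2+, overnight at 4 °C with rocking. Nonspecific binding with 1 μM final cold ligand. Counted by scintillation; IC50 derived. Error given as SD.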

Integrin alpha-V/beta-3 [2] = biological target: T1, Integrin alpha-V/beta-3; experiment: Dissociation constant of radiolabeled compound binding to alpha-v-beta-3; assay type: protein-complex assay
Integrin alpha-V/beta-3 [3] = biological target: T1, Integrin alpha-V/beta-3; experiment: Displacement of [125I]echistatin from human recombinant alpha-v beta-3 receptor; assay type: protein-complex assay
Procedure, shortened: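 Cell extracts of HEK 293 stably transfected with human αvβ3 (~10 × 10^6 receptors/cell) incubated with 30 pM 125I-echistatin in Tris-HCl pH 7.8 buffer with NaCl, Ca/Mg and 0.1% BSA. Nonspecific binding with 1 μM unlabeled echistatin. Bound ligand separated by filtration on poly(ethylenimine)-soaked filters and gamma-counted. Error given as SD.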

Rattus norvegicus [4] = species: Rattus norvegicus; experiment: In vitro inhibition of rat osteoclast-mediated bone resorption (BONE RES)
[5] = Half-life following a 1 mg/kg iv bolus dose to male rats (n=4); assay type: ADME, organism-based; parameters: dose 1 mg/kg, route intravenous; conditions: rat, in vivo
Rattus norvegicus [6] = experiment: Inhibition of the increase of serum calcium levels in a dose-dependent fashion after subcutaneous infusion for 6 hr to TPTX rats at doses 0.20, 0.67, and 2 mg/kg/h; assay type: organism-based; parameters: route subcutaneous
Procedure, shortened: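 Rats thyroparathyroidectomized and kept on a low-calcium diet; those with serum Ca < 8 mg/dL used. On day 3, anesthetized rats got subcutaneous infusion of vehicle or compound. Bovine PTH(1–34) at 0.03 nmol/h by osmotic minipump started 30 min later. Serum calcium measured at baseline and at the 4–6 h endpoint. Plasma drug levels measured by the echistatin binding bioassay.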

T1 sequence (P05106 27-788 limits assumed): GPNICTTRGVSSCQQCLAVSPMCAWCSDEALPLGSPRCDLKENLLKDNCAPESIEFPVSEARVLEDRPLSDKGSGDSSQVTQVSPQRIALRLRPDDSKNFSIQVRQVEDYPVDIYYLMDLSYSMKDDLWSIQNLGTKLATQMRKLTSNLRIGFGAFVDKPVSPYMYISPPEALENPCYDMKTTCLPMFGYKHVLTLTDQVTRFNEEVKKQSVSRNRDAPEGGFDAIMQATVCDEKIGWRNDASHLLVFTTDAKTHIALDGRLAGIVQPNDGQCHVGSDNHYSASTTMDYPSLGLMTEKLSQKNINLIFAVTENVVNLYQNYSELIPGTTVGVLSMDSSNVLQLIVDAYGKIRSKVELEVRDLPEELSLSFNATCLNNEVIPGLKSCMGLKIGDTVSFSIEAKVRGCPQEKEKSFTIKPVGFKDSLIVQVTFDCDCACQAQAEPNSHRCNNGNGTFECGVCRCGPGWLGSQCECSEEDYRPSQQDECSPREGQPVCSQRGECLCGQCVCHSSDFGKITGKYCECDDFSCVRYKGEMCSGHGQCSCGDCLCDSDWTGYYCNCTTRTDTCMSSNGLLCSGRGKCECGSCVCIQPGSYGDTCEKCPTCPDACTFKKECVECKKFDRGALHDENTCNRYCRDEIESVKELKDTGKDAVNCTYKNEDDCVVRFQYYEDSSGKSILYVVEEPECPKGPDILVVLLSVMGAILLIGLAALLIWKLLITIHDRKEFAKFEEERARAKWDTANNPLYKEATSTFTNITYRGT
T1 sequence (P06756 31-889 limits assumed): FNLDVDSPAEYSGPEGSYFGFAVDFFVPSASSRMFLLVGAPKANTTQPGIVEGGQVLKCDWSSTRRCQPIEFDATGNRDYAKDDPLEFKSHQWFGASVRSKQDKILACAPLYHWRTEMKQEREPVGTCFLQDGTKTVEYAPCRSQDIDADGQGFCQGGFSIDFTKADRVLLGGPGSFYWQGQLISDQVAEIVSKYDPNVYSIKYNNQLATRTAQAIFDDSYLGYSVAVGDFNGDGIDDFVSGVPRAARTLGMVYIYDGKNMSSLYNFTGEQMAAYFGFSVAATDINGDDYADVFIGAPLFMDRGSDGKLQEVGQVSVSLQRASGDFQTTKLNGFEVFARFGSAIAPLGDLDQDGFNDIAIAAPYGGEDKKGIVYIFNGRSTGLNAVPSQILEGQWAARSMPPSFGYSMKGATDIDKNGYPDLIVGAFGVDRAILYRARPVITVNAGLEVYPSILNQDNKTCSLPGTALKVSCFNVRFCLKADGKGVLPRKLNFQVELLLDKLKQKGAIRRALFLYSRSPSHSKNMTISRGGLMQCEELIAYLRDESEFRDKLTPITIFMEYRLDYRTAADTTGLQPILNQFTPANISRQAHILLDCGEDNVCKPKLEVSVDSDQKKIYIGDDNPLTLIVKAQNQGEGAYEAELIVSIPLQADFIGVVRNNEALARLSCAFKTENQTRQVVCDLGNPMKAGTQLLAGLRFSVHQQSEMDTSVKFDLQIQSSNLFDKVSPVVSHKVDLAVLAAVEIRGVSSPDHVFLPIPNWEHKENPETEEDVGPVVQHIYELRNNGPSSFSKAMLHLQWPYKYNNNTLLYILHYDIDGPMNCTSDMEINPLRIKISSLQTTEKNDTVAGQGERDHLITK
T1 sequence (P06756 891-1048 limits assumed): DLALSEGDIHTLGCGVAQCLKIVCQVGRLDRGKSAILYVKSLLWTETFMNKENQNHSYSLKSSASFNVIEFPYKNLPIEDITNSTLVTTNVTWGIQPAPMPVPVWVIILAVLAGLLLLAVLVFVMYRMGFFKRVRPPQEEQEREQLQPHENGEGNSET

Row | Compound | pIC50 (Homo sapiens) | pIC50 (Integrin alpha-V/beta-3 [1]) | pKd (Integrin alpha-V/beta-3 [2]) | pIC50 (Integrin alpha-V/beta-3 [3]) | pIC50 (Rattus norvegicus [4]) | half-life [5] [min] | pIC50 (Rattus norvegicus [6])
1 | Nc1cccc(CCc2ccc(C(=O)NC[C@H](NS(=O)(=O)c3ccc(I)cc3)C(=O)O)cc2)n1 | 5.80 | 10.10 | 10.22 | 10.00 | – | – | –
2 | Nc1cccc(CCc2ccc(C(=O)NC[C@H](NS(=O)(=O)c3ccccc3)C(=O)O)cc2)n1 | 6.85 | 9.36 | – | 9.40 | 8.10 | – | –
3 | O=C(NC[C@H](NS(=O)(=O)c1ccccc1)C(=O)O)c1ccc(OCCNC2=NCCCN2)cc1 | 7.36 | 9.03 | – | 9.15 | 7.34 | – | –
4 | N=C(N)NCCOc1ccc(C(=O)NC[C@H](NS(=O)(=O)c2ccccc2)C(=O)O)cc1 | 7.77 | 7.97 | – | 8.74 | 6.52 | – | –

Continued by rising pIC50 (Homo sapiens), values first:

Row | pIC50 (Homo sapiens) | pIC50 (Integrin alpha-V/beta-3 [1]) | pKd (Integrin alpha-V/beta-3 [2]) | pIC50 (Integrin alpha-V/beta-3 [3]) | pIC50 (Rattus norvegicus [4]) | half-life [5] [min] | pIC50 (Rattus norvegicus [6]) | Compound
5 | 6.59 | 10.15 | – | 9.52 | 8.52 | < 30 | 6.70 | O=C(NC[C@H](NS(=O)(=O)c1ccccc1)C(=O)O)c1ccc(CCc2ccc3c(n2)NCCC3)cc1
6 | 8.00 | < 6.00 | – | < 6.00 | – | – | – | O=C(NC[C@H](NS(=O)(=O)c1ccccc1)C(=O)O)c1ccc(OCCC2CCNCC2)cc1
